Data: ChEMBL document CHEMBL4130539, “Novel ureidopropanamide based N-formyl peptide receptor 2 (FPR2) agonists with potential application for central nervous system disorders characterized by neuroinflammation” (Eur J Med Chem, 2017)
pEC50: −log10 of the molar value. Activity calls are given as the source filed them. The rule behind the calls is not given here.

Columns and labels:
[1] = target: T1, fMet-Leu-Phe receptor (Homo sapiens, UniProt P21462); assay: Agonist activity at human FPR1 expressed in human HL60 cells assessed as induction of calcium mobilization; type: functional, cell-based
T1 sequence (P21462 whole entry): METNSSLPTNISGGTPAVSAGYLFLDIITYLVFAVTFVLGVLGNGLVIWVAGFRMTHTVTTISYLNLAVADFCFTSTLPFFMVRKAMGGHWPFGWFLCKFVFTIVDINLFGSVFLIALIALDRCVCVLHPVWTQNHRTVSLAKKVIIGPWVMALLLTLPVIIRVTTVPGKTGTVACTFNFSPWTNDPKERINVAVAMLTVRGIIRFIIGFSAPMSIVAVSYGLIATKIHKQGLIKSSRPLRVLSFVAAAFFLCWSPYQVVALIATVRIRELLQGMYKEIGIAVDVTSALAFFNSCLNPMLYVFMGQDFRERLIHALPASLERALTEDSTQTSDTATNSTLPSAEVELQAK

[2] = Metabolic stability in rat liver microsomes assessed as parent compound remaining at 10 uM preincubated for 10 mins followed by NADPH addition measured after 30 mins by liquid chromatographic method; type: ADME, microsome; settings: 0.5 h
[3] = target: T2, N-formyl peptide receptor 2 (Homo sapiens, UniProt P25090); assay: Agonist activity at human FPR2 expressed in human HL60 cells assessed as induction of calcium mobilization measured every 5 secs for 240 secs by Fluo-4-AM dye based fluorometric method; type: functional, cell-based; settings: read-out: EC50
T2 sequence (P25090 whole entry): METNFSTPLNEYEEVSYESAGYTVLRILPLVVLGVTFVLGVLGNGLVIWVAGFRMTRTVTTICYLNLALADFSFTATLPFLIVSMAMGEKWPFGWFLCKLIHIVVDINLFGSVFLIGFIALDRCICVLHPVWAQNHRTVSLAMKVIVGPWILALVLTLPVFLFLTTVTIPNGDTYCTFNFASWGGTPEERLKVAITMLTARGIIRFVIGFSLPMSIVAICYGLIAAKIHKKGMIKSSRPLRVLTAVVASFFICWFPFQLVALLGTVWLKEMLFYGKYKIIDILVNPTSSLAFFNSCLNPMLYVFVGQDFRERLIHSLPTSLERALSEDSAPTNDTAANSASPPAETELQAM

[4] = target: T3, N-formyl peptide receptor 2 (Homo sapiens) (UniProt P25090); assay: Agonist activity at human FPR2 expressed in human HL60 cells assessed as induction of calcium mobilization measured every 5 secs for 240 secs by Fluo-4-AM dye based fluorometric method relative to WKYMVM; type: functional, cell-based
T3 sequence (whole entry): T2 sequence (P25090 whole entry)

[5] = target: T1, fMet-Leu-Phe receptor; assay: Agonist activity at human FPR1 expressed in human HL60 cells assessed as induction of calcium mobilization measured every 5 secs for 240 secs by Fluo-4-AM dye based fluorometric method; type: functional, cell-based; settings: read-out: EC50
[6] = target: T4, fMet-Leu-Phe receptor (Homo sapiens) (UniProt P21462); assay: Agonist activity at human FPR1 expressed in human HL60 cells assessed as induction of calcium mobilization measured every 5 secs for 240 secs by Fluo-4-AM dye based fluorometric method relative to fMLF; type: functional, cell-based
T4 sequence (whole entry): T1 sequence (P21462 whole entry)

[7] = target: T2, N-formyl peptide receptor 2; assay: Agonist activity at FPR2 in human neutrophils assessed as induction of calcium mobilization measured every 5 secs for 240 secs by Fluo-4-AM dye based fluorometric method; type: functional; settings: read-out: EC50
[8] = Half life in rat liver microsomes at 10 uM preincubated for 10 mins followed by NADPH addition by liquid chromatographic method; type: ADME, microsome
[9] = Intrinsic clearance in rat liver microsomes at 10 uM preincubated for 10 mins followed by NADPH addition by liquid chromatographic method; type: ADME, microsome
[10] = test system: Microglia; assay: Cytotoxicity against Sprague-Dawley rat primary microglia cells assessed as cell death at 0.5 to 10 uM after 24 hrs by LDH assay; type: cell-based
[11] = test system: Microglia; assay: Cytotoxicity against Sprague-Dawley rat primary microglia cells assessed as reduction in cell viability at 0.5 to 10 uM after 24 hrs by MTT assay; type: cell-based
[12] = test system: Microglia; assay: Cytotoxicity against Sprague-Dawley rat primary microglia cells assessed as cell death at 50 uM after 24 hrs by LDH assay; type: cell-based
[13] = test system: Microglia; assay: Cytoprotection against LPS-induced cell death in Sprague-Dawley rat primary microglia cells at 1 to 5 uM pretreated for 1 hr followed by LPS stimulation for 24 hrs by LDH assay; type: functional, cell-based
[14] = test system: Microglia; assay: Cytoprotection against LPS-induced cell death in Sprague-Dawley rat primary microglia cells at 0.5 to 50 uM pretreated for 1 hr followed by LPS stimulation for 24 hrs by MTT assay; type: functional, cell-based
[15] = test system: Microglia; assay: Proinflammatory activity in Sprague-Dawley rat primary microglia cells assessed as induction of NO level up to 10 uM after 24 hrs by Griess reagent based assay; type: cell-based
How it was run: (§1)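 Rat primary cortical microglia (Sprague-Dawley pups, 1–2 days old, >95% Iba-1/CD11b-positive) given agonist without LPS for 24 h; WRW4 added 30 min before agonist where indicated. Supernatant NO measured with Griess reagent (540 nm, 10 min room temperature); TNF-α and IL-1β by ELISA. Values normalized to vehicle-treated cells (100%).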

[16] = test system: Microglia; assay: Proinflammatory activity in Sprague-Dawley rat primary microglia cells assessed as induction of NO level up to 10 uM after 24 hrs in presence of FPR2 antagonist WRW4 by Griess reagent based assay; type: cell-based; how it was run: as §1
[17] = test system: Microglia; assay: Anti-inflammatory activity in Sprague-Dawley rat primary microglia cells assessed as inhibition of LPS-induced NO level up to 10 uM pretreated for 1 hr followed by LPS stimulation for 24 hrs by Griess reagent based assay; type: functional, cell-based
How it was run: (§2)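 Primary microglia from cortices of 1–2-day-old Sprague-Dawley rats, shaken off mixed cultures at day 9 in vitro, >95% Iba-1/CD11b-positive, used 2 days after plating. Agonist added 1 h before LPS (E. coli 0111:B4, 100 ng/ml) for 24 h; WRW4 given 30 min before agonist where stated. Medium NO by Griess reaction (540 nm); TNF-α and IL-1β by ELISA. Data as % of vehicle-treated control.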

[18] = test system: Microglia; assay: Proinflammatory activity in Sprague-Dawley rat primary microglia cells assessed as induction of IL-1beta level up to 10 uM after 24 hrs by ELISA; type: cell-based; how it was run: as §1
[19] = test system: Microglia; assay: Proinflammatory activity in Sprague-Dawley rat primary microglia cells assessed as induction of TNFalpha level up to 10 uM after 24 hrs by ELISA; type: cell-based; how it was run: as §1
[20] = test system: Microglia; assay: Proinflammatory activity in Sprague-Dawley rat primary microglia cells assessed as induction of IL-1beta level up to 10 uM after 24 hrs in presence of FPR2 antagonist WRW4 by ELISA; type: cell-based; how it was run: as §1
[21] = test system: Microglia; assay: Proinflammatory activity in Sprague-Dawley rat primary microglia cells assessed as induction of TNFalpha level up to 10 uM after 24 hrs in presence of FPR2 antagonist WRW4 by ELISA; type: cell-based; how it was run: as §1
[22] = test system: Microglia; assay: Anti-inflammatory activity in Sprague-Dawley rat primary microglia cells assessed as inhibition of LPS-induced IL-1beta level up to 10 uM pretreated for 1 hr followed by LPS stimulation for 24 hrs by ELISA; type: functional, cell-based; how it was run: as §2
[23] = test system: Microglia; assay: Anti-inflammatory activity in Sprague-Dawley rat primary microglia cells assessed as inhibition of LPS-induced TNFalpha level up to 10 uM pretreated for 1 hr followed by LPS stimulation for 24 hrs by ELISA; type: functional, cell-based; how it was run: as §2
[24] = test system: Microglia; assay: Anti-inflammatory activity in Sprague-Dawley rat primary microglia cells assessed as inhibition of LPS-induced IL-1beta level up to 10 uM pretreated for 1 hr followed by LPS stimulation for 24 hrs in presence of FPR2 antagonist WRW4 by ELISA; type: functional, cell-based; how it was run: as §2
[25] = Efflux ratio of apparent permeability in hCMEC/D3 cells at 5 to 10 uM after 2 hrs by UV-spectroscopic method; type: ADME, cell-based; settings: human, hcmec/d3, 2 h
[26] = target: T3, N-formyl peptide receptor 2 (Homo sapiens); assay: Agonist activity at FPR2 in human neutrophils assessed as induction of calcium mobilization measured every 5 secs for 240 secs by Fluo-4-AM dye based fluorometric method relative to fMLF
[27] = target: T2, N-formyl peptide receptor 2; assay: Agonist activity at human FPR2 expressed in human HL60 cells assessed as induction of calcium mobilization; type: functional, cell-based
[28] = target: T3, N-formyl peptide receptor 2 (Homo sapiens); assay: Agonist activity at human FPR2 expressed in human HL60 cells assessed as induction of calcium mobilization relative to control; type: functional, cell-based
[29] = test system: Microglia; assay: Cytotoxicity against Sprague-Dawley rat primary microglia cells assessed as reduction in cell viability at 50 uM after 24 hrs by MTT assay; type: cell-based
[30] = test system: Microglia; assay: Anti-inflammatory activity in Sprague-Dawley rat primary microglia cells assessed as inhibition of LPS-induced TNFalpha level up to 10 uM pretreated for 1 hr followed by LPS stimulation for 24 hrs in presence of FPR2 antagonist WRW4 by ELISA; type: functional, cell-based; how it was run: as §2
[31] = test system: Microglia; assay: Anti-inflammatory activity in Sprague-Dawley rat primary microglia cells assessed as inhibition of LPS-induced IL-1beta level at 0.05 to 0.1 uM pretreated for 1 hr followed by LPS stimulation for 24 hrs by ELISA; type: functional, cell-based; how it was run: as §2
[32] = test system: Microglia; assay: Anti-inflammatory activity in Sprague-Dawley rat primary microglia cells assessed as inhibition of LPS-induced TNFalpha level at 0.05 to 0.1 uM pretreated for 1 hr followed by LPS stimulation for 24 hrs by ELISA; type: functional, cell-based; how it was run: as §2
[33] = test system: Microglia; assay: Anti-inflammatory activity in Sprague-Dawley rat primary microglia cells assessed as inhibition of LPS-induced NO level at 5 to 10 uM pretreated for 1 hr followed by LPS stimulation for 24 hrs by Griess reagent based assay; type: functional, cell-based; how it was run: as §2
[34] = test system: Microglia; assay: Anti-inflammatory activity in Sprague-Dawley rat primary microglia cells assessed as inhibition of LPS-induced NO level up to 10 uM pretreated for 1 hr followed by LPS stimulation for 24 hrs in presence of FPR2 antagonist WRW4 by Griess reagent based assay; type: functional, cell-based; how it was run: as §2

Stability [2]	pEC50 [3]	Efficacy [4]	pEC50 [5]	Efficacy [6]	pEC50 [7]	t1/2 [8]	Microsomal intrinsic clearance (CLint) [9]	SMILES	Activity [10]	Activity [11]	Activity [12]	Activity [13]	Activity [14]	Activity [15]	Activity [16]	Activity [18]	Activity [19]	Activity [20]	Activity [21]	inhibition [22]	further results
33%	5.41	80%	5.28	55%	6.72	0.8 h	14.4 µL/min/mg	N#Cc1ccc(C[C@H](NC(=O)Nc2ccc(F)cc2)C(=O)NCC2(c3ccc(F)c(Cl)c3)CC2)cc1	Non-Toxic	Non-Toxic	Toxic	Active	inactive	Non-Toxic	Non-Toxic	Non-Toxic	Non-Toxic	Non-Toxic	Non-Toxic	Active	Activity [29]: Toxic; inhibition [17]: inactive; inhibition [23]: Active; inhibition [24]: inactive; inhibition [30]: inactive; inhibition [31]: inactive; inhibition [32]: inactive; Ratio [25]: 2.6; Efficacy [26]: 130%
56%	6.20	100%	5.55	75%	5.60	2 h	5.78 µL/min/mg	N#Cc1ccc(C[C@H](NC(=O)Nc2ccc([N+](=O)[O-])cc2)C(=O)NCC2(c3ccccc3)CC2)cc1	Non-Toxic	Non-Toxic	Toxic	Active	inactive	Non-Toxic	Non-Toxic	Non-Toxic	Non-Toxic	Non-Toxic	Non-Toxic	Active	Activity [29]: Toxic; inhibition [33]: Active; inhibition [34]: Active; inhibition [23]: Active; inhibition [24]: Active; inhibition [30]: Active; Ratio [25]: 5.06; Efficacy [26]: 115%

Continued, compound first:

SMILES	Stability [2]	pEC50 [3]	Efficacy [4]	pEC50 [5]	Efficacy [6]	pEC50 [7]	t1/2 [8]	Microsomal intrinsic clearance (CLint) [9]	Activity [10]	Activity [11]	Activity [12]	Activity [13]	Activity [14]	Activity [15]	Activity [16]	Activity [18]	Activity [19]	Activity [20]	Activity [21]	inhibition [22]	further results
COc1ccc(NC(=O)N[C@@H](Cc2c[nH]c3ccccc23)C(=O)NCC2(c3ccc(OC)cn3)CCCCC2)cc1	4%	–	–	–	–	–	–	–	–	–	–	–	–	–	–	–	–	–	–	–	pEC50 [1]: 6.59
O=C(Nc1ccc([N+](=O)[O-])cc1)N[C@H](Cc1cccnc1)C(=O)NCC1(c2ccccc2)CC1	45%	5.54	60%	5.82	145%	6.92	1.65 h	7 µL/min/mg	Non-Toxic	Non-Toxic	Toxic	Active	inactive	Non-Toxic	Non-Toxic	Non-Toxic	Non-Toxic	Non-Toxic	Non-Toxic	Active	inhibition [17]: inactive; inhibition [23]: Active; inhibition [24]: inactive; Ratio [25]: 3.7; Efficacy [26]: 90%
O=C(Nc1ccc([N+](=O)[O-])cc1)N[C@@H](Cc1c[nH]c2ccccc12)C(=O)NCC1(c2ccccc2)CC1	11%	–	–	–	–	–	–	–	–	–	–	–	–	–	–	–	–	–	–	–	pEC50 [27]: 5.12; Efficacy [28]: 60%
